Sampled rows, rich in hits. Any-hit rate of the full collection: about 2.1%.
GSIS activator – GLuc luminescence reporter in INS-1E cells, primary screen for activators of glucose-dependent secretion of insulin; INS-1E GLuc reporter insulin secretion, 2-3 h; activation, % at 16.6 µM; hit rate 0.61% among 370,000; AID 743287, 2014;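 active = lowest replicate activation of at least 40%, so every replicate reaches that level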
PGC1a acetyl inh – inhibitors of PGC1a acetylation signal, primary screen, cell-based, U2OS, AlphaScreen, inhibitor mode | AlphaScreen anti-acetyl-lysine; with virally co-expressed GCN5 acetyltransferase | inhibition, % at 15.6 µM | hit rate 0.17% among 350,000;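 active = every replicate shows inhibition of at least 40%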
MLL AF4-AF9 inh – inhibitors of AF4 peptide binding to AF9, primary screen, biochemical, AlphaScreen, biotin-AF4 peptide, FLAG-AF9, single point; Protein AF-9 (Homo sapiens), P42568; inhibition, % at 10 µM; hit rate 0.47% among 350,000; AID 651704, 2012;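 active = every replicate reaching a set inhibition limit, whatever the replicate mean, cut at about 25% in these data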
Target sequence (P42568 whole entry, looked up): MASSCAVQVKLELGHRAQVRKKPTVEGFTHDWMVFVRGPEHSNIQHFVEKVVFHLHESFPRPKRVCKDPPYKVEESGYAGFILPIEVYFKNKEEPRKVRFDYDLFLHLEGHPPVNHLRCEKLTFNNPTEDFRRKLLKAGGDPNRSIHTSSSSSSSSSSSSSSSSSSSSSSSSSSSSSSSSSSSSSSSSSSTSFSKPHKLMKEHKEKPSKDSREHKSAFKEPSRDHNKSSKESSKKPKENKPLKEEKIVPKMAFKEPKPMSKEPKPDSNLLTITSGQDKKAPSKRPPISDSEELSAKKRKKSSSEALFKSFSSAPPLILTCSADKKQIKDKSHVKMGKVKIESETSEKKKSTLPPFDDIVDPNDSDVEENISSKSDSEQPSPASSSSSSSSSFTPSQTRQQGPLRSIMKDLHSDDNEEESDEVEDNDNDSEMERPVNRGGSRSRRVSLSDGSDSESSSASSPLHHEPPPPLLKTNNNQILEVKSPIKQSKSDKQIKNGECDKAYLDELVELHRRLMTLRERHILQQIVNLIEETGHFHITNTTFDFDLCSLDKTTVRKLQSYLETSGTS
XiGFP reactiv – activators of inactive X chromosome reactivation, primary screen, imaging, XiGFP fibroblasts, GFP high-content imaging, set 2 | AID 743238, 2013 | activation, % at 7.58 µM | hit rate 0.055% among 360,000 | XiGFP mouse fibroblasts, % GFP-positive cells imaging, 3 d; cells co-treated with 5-aza-dC sensitizer; scaled so ellipticine positive control = 100%;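 active = mean normalized replicate activation at least 10% and every replicate at or above 10%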
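Material: SV40-immortalized XiGFP fibroblast cells, line 68-5-11 | Buffer or medium: DMEM containing 5-aza-dC | Dosing: One concentration, pinned | Times: 3 d treatment, 15 min room-temperature fixation | Controls: Ellipticine 6 µM positive control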
PAX8 inh HTS – inhibitors of PAX8-driven TPO luciferase reporter, primary screen, RMG-I cells, single concentration | inhibition, % at 12.6 µM | hit rate 1.2% among 360,000 | SteadyGlo, 24 h;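 active = mean replicate inhibition at least 60% with every replicate also reaching 60%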;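 note: luciferase light reporting Pax8 driven TPO promoter activity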
EWS-Fli inh – EWS/Fli-driven NR0B1 reporter inhibitors, primary screen, A673 cells, NR0B1 luciferase, luminescence, MLPCN library; viability-normalised; inhibition, % at 12.6 µM; hit rate 0.67% among 350,000;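 active = mean inhibition of at least 50% after viability correction, with every replicate also passing that limit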;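 note: firefly luciferase signal divided by Alamar Blue viability fluorescence both relative to DMSO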
A number is an active result; . = inactive; ? = inconclusive; / = not tested or not shown; ! = not confirmed by another sample.

SMILES	GSIS activator	PGC1a acetyl inh	MLL AF4-AF9 inh	XiGFP reactiv	PAX8 inh HTS	EWS-Fli inh
Cc1ccc(S(=O)(=O)Nc2ccc3c(c2)C(=O)N([C@H](C)CO)C[C@@H](C)[C@@H](CN(C)S(=O)(=O)c2cn(C)cn2)O3)cc1	.	.	.	.	.	.
CCCCC(=O)Nc1ccc(C(=O)NNC(=O)CCc2ccccc2)cc1	.	.	.	/	/	.
CCCS(=O)(=O)c1cnc(C2COc3ccccc3O2)nc1N (centres undefined)	.	/	.	.	.	85.5
CCN(CC)CCNC(=S)Nc1ccc2nc(N3CCN(CC)CC3)cc(C)c2c1	48	.	.	.	.	.
Oc1ccc(Oc2ncc(Cl)cc2Cl)cc1	/	.	.	/	/	/
CO[C@H]1CN(C)C(=O)c2ccc(NC(=O)Nc3ccccc3F)cc2OC[C@@H](C)NC[C@H]1C	.	.	.	.	/	.
O=C(C1CCOCC1)N1[C@H](CO)[C@H](c2ccccc2)C12CN(Cc1cncnc1)C2	.	/	.	.	/	.
O=C(N[C@@H]1CC[C@H](CC(=O)N2CCOCC2)O[C@@H]1CO)c1ccccn1	.	.	.	.	/	/
CN1CCN(c2ccc([N+](=O)[O-])cc2C(=O)c2ccc(Br)cc2)CC1	/	.	/	/	.	/
C[C@@H]1CCCCO[C@H](CN(C)C(=O)CCCN(C)C)[C@H](C)CN([C@@H](C)CO)C(=O)c2cc(NC(=O)C3CCCCC3)ccc2O1	.	.	.	.	/	.
Cc1ccc(NC(=O)C2C(c3ccccc3)C2(Cl)Cl)c(C)c1 (centres undefined)	.	70.6	/	/	.	/
CC1(C(=O)NCc2cccc(C(F)(F)F)c2)CCN1Cc1ccc(-c2ccccc2)o1 (centres undefined)	.	.	.	.	74	.
CCOC(=O)N1CCN(CC(=O)Nc2sc(CC)cc2C(=O)c2ccc(OC)cc2)CC1	.	/	27	.	.	.
CC1=NN(C(N)=S)C(=O)C1N=Nc1ccccc1C (centres undefined)	65	.	/	/	/	/
CC(C)CN=C(NS(=O)(=O)c1ccccc1)C(Cl)(Cl)Cl	.	/	.	.	100	.
C[C@@H]1CN([C@@H](C)CO)C(=O)c2cc(NC(=O)CCCCCC(=O)Nc3ccccc3N)ccc2O[C@H]1CN(C)C(=O)Nc1cccc2ccccc12	.	.	.	.	.	.
CC(C)NC(=O)Nc1cccc2c1O[C@H](CN(C)S(=O)(=O)c1ccccc1)[C@H](C)CN([C@@H](C)CO)C2=O	.	.	.	.	.	.
C[C@@H]1CCCCO[C@@H](CN(C)Cc2ccc3c(c2)OCO3)[C@@H](C)CN([C@@H](C)CO)C(=O)c2cc(NS(=O)(=O)c3ccc(Cl)cc3)ccc2O1	.	.	.	.	.	69!
C[C@H]1CN([C@@H](C)CO)C(=O)Cc2cc(NC(=O)Cn3cnnn3)ccc2O[C@@H]1CN(C)Cc1ccc(Cl)c(Cl)c1	.	.	.	.	.	69
O=C(NN1C(=O)C2C3C=CC(O3)C2C1=O)c1cccc(Br)c1 (centres undefined)	78.2	.	.	.	.	.
COc1ccccc1-c1cnc2c(c1)C(=O)N([C@@H](C)CO)C[C@@H](C)[C@@H](CN(C)Cc1ccc(F)cc1)O2	.	.	.	.	.	.
Cc1cc(N2CCN(C)CC2)nc2ccc(NC(=S)NCCN3CCc4ccccc4C3)cc12	.	.	?	49	.	.
COc1ccc(S(=O)(=O)N[C@H]2C=C[C@@H](CC(=O)N3CCN(c4ccccc4)CC3)O[C@H]2CO)cc1	.	.	.	.	.	.
CC(=O)c1cccc(-c2ccnc3c2CC(C(=O)NCc2ccc(F)c(F)c2)O3)c1 (centres undefined)	.	/	.	.	?	64.6
Cc1nc(N2CCOCC2)nc(N2CCCC2)c1[N+](=O)[O-]	53.1	.	/	.	.	/
